{"source": "ChEMBL document CHEMBL2424590", "about": "“4-[18F]Fluoro-m-hydroxyphenethylguanidine: a radiopharmaceutical for quantifying regional cardiac sympathetic nerve density with positron emission tomography” (J Med Chem, 2013)", "key": {"Rattus norvegicus [1]": {"system": "Rattus norvegicus", "test": "Biodistribution in Sprague-Dawley rat stomach at 20 to 120 uCi, iv after 5 mins by gamma counting analysis", "format": "ADME, organism-based", "conditions": "in vivo; call rule not given here", "method_in_brief": "(§1)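 Male and female rats (2 per sex per time point, 280–330 g) under light isoflurane given tail-vein bolus of 20–120 μCi tracer in 0.05–0.10 mL isotonic 60 mM sodium phosphate, pH 5.4. Tissues sampled at 5, 30, 60 or 120 min, weighed and gamma-counted. Decay-corrected dpm per gram normalised to injected dpm and body weight, given as %ID·kg/g.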"}, "[2]": {"test": "Drug uptake in rhesus macaque monkey myocardium at 0.1 mCi by compartmental modeling analysis", "format": "ADME, tissue-based, Macaca mulatta", "method_in_brief": "(§2)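 Same monkey for all studies. Desipramine (0.010, 0.0316, 0.10 or 1.0 mg/kg; n = 1 each) in 2.0 mL saline infused i.v. over 20 min, with tracer injected 10 min after the infusion ended; 4 control studies. ROIs on myocardium and basal LV blood pool drawn on summed final four frames. Cp(t) derived from Cwb(t) × intact fraction × Cp/Cwb. Ki from compartmental modelling and Kp as Patlak slope, fitted against DMI dose to a variable-slope sigmoidal model.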"}, "Muscle tissue [3]": {"system": "Muscle tissue", "test": "Biodistribution in Sprague-Dawley rat muscle at 20 to 120 uCi, iv after 120 mins by gamma counting analysis", "format": "ADME, organism-based", "conditions": "in vivo, 2 h", "method_in_brief": "(§3)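 Sprague-Dawley rats (280–330 g), 2 male and 2 female per time point (5, 30, 60, 120 min), under light isoflurane, received a tail-vein bolus of 20–120 μCi tracer in 0.05–0.10 mL isotonic 60 mM sodium phosphate, pH 5.4. Tissues were weighed and gamma-counted. Decay-corrected dpm/g was normalized to injected dpm per kg body weight (%ID·kg/g).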"}, "Bone": {"system": "Bone", "test": "Biodistribution in Sprague-Dawley rat bone at 20 to 120 uCi, iv after 60 mins by gamma counting analysis", "format": "ADME, organism-based, Bone element", "conditions": "in vivo, 1 h", "method_in_brief": "as §3"}, "Spleen [4]": {"system": "Spleen", "test": "Biodistribution in Sprague-Dawley rat spleen at 20 to 120 uCi, iv after 30 mins by gamma counting analysis", "format": "ADME, organism-based", "conditions": "in vivo, 0.5 h", "method_in_brief": "as §3"}, "Blood [5]": {"system": "Blood", "test": "Biodistribution in Sprague-Dawley rat blood at 20 to 120 uCi, iv after 60 mins by gamma counting analysis", "format": "ADME, organism-based", "conditions": "in vivo, 1 h", "method_in_brief": "as §3"}, "Blood [6]": {"system": "Blood", "test": "Biodistribution in Sprague-Dawley rat blood at 20 to 120 uCi, iv after 30 mins by gamma counting analysis", "format": "ADME, organism-based", "conditions": "in vivo, 0.5 h", "method_in_brief": "as §3"}, "Kidney": {"system": "Kidney", "test": "Biodistribution in Sprague-Dawley rat kidney at 20 to 120 uCi, iv after 30 mins by gamma counting analysis", "format": "ADME, organism-based", "conditions": "in vivo, 0.5 h", "method_in_brief": "as §3"}, "Plasma [7]": {"system": "Plasma", "test": "Metabolic stability in rhesus macaque monkey plasma assessed as retention time at 5 to 6 mCi, iv by RP-HPLC analysis", "format": "ADME, organism-based, Macaca mulatta", "conditions": "in vivo", "method_in_brief": "(§4)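 Six venous samples (1.5–2.0 mL; typically 1, 2, 4, 10, 30, 60 min) drawn during the monkey PET scan into heparin and centrifuged 1 min at 12000 × g. Plasma deproteinised with HClO₄ (final 0.4 N), spun, neutralised with KOH to pH 7.0–7.5 and filtered twice (0.22 μm). Analysed by reverse-phase HPLC (10% EtOH in 60 mM NaH₂PO₄, pH 5.4, 1.0 mL/min) with NaI(Tl) radiodetection. Decay-corrected intact fraction per sample; T1/2 is the time at which 50% of plasma activity is metabolite.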"}, "Liver": {"system": "Liver", "test": "Biodistribution in Sprague-Dawley rat liver at 20 to 120 uCi, iv after 120 mins by gamma counting analysis", "format": "ADME, organism-based", "conditions": "in vivo, 2 h", "method_in_brief": "as §3"}, "Heart [8]": {"system": "Heart", "test": "Biodistribution in Sprague-Dawley rat heart at 20 to 120 uCi, iv after 60 mins by gamma counting analysis", "format": "ADME, organism-based", "conditions": "in vivo, 1 h", "method_in_brief": "as §3"}, "Pancreas [9]": {"system": "Pancreas", "test": "Biodistribution in Sprague-Dawley rat pancreas at 20 to 120 uCi, iv after 60 mins by gamma counting analysis", "format": "ADME, organism-based", "conditions": "in vivo, 1 h", "method_in_brief": "as §3"}, "Brain [10]": {"system": "Brain", "test": "Biodistribution in Sprague-Dawley rat brain at 20 to 120 uCi, iv after 60 mins by gamma counting analysis", "format": "ADME, organism-based", "conditions": "in vivo, 1 h", "method_in_brief": "as §3"}, "Adrenal [11]": {"system": "Adrenal", "test": "Biodistribution in Sprague-Dawley rat adrenal at 20 to 120 uCi, iv after 30 mins by gamma counting analysis", "format": "ADME, organism-based, Adrenal tissue", "conditions": "in vivo, 0.5 h", "method_in_brief": "as §3"}, "Ovary": {"system": "Ovary", "test": "Biodistribution in Sprague-Dawley rat ovary at 20 to 120 uCi, iv after 5 mins by gamma counting analysis", "format": "ADME, organism-based, Female gonad", "conditions": "in vivo", "method_in_brief": "as §3, with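 “g)” for “g), 2 male and 2 female per time point (5, 30, 60, 120 min),”, “isoflurane” for “isoflurane,”, “Sampling was at 5, 30, 60 or 120 min. […]” for “Tissues”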"}, "[12]": {"test": "Drug uptake in rhesus macaque monkey myocardium at 0.1 mCi after 10 to 30 mins by gamma counting analysis", "format": "ADME, Macaca mulatta", "conditions": "in vivo"}, "Blood [13]": {"system": "Blood", "test": "Biodistribution in Sprague-Dawley rat blood at 20 to 120 uCi, iv after 5 mins by gamma counting analysis", "format": "ADME, organism-based", "conditions": "in vivo", "method_in_brief": "as §3"}, "Adrenal [14]": {"system": "Adrenal", "test": "Biodistribution in Sprague-Dawley rat adrenal at 20 to 120 uCi, iv after 5 mins by gamma counting analysis", "format": "ADME, organism-based, Adrenal tissue", "conditions": "in vivo", "method_in_brief": "as §3"}, "Plasma [15]": {"system": "Plasma", "test": "Metabolic stability in rhesus macaque monkey plasma assessed as retention time of [18F]-2-fluoro-5-(2-guanidinoethyl)phenyl hydrogen sulfate at 5 to 6 mCi, iv by RP-HPLC analysis", "format": "ADME, organism-based, Macaca mulatta", "conditions": "in vivo", "method_in_brief": "as §4"}, "[16]": {"test": "Drug uptake in rhesus macaque monkey heart at 5 to 6 mCi, iv after 90 mins by PET analysis in presence of 0.010 mg/kg to 1 mg/kg desipramine", "format": "ADME, organism-based, Macaca mulatta", "conditions": "in vivo, 1.5 h", "method_in_brief": "as §2"}, "Nucleic Acid": {"system": "Nucleic Acid", "test": "Ratio of drug level in plasma to whole blood in rhesus macaque monkey at 5 to 6 mCi, iv by RP-HPLC analysis", "format": "ADME, organism-based, Macaca mulatta", "conditions": "in vivo", "method_in_brief": "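Venous monkey blood samples taken during PET were centrifuged 1 min at 12000 × g to separate plasma from RBCs. 0.1 mL aliquots of whole blood and plasma were gamma-counted, and decay-corrected counts gave Cp/Cwb for each sample. A pre-scan sample spiked with 0.1 mCi tracer was incubated 60–70 min at 37 °C and processed the same way.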"}, "Lung": {"system": "Lung", "test": "Biodistribution in Sprague-Dawley rat lung at 20 to 120 uCi, iv after 5 mins by gamma counting analysis", "format": "ADME, organism-based", "conditions": "in vivo", "method_in_brief": "as §3"}, "Muscle tissue [17]": {"system": "Muscle tissue", "test": "Biodistribution in Sprague-Dawley rat muscle at 20 to 120 uCi, iv after 30 mins by gamma counting analysis", "format": "ADME, organism-based", "conditions": "in vivo, 0.5 h", "method_in_brief": "as §3"}, "Rattus norvegicus [18]": {"system": "Rattus norvegicus", "test": "Biodistribution in Sprague-Dawley rat eyeballs at 20 to 120 uCi, iv after 120 mins by gamma counting analysis", "format": "ADME, organism-based, Eyeball of camera-type eye", "conditions": "in vivo, 2 h", "method_in_brief": "as §3"}, "Testes": {"system": "Testes", "test": "Biodistribution in Sprague-Dawley rat testes at 20 to 120 uCi, iv after 5 mins by gamma counting analysis", "format": "ADME, organism-based, Testis", "conditions": "in vivo", "method_in_brief": "as §1"}, "Pancreas [19]": {"system": "Pancreas", "test": "Biodistribution in Sprague-Dawley rat pancreas at 20 to 120 uCi, iv after 120 mins by gamma counting analysis", "format": "ADME, organism-based", "conditions": "in vivo, 2 h", "method_in_brief": "as §3"}, "Spleen [20]": {"system": "Spleen", "test": "Biodistribution in Sprague-Dawley rat spleen at 20 to 120 uCi, iv after 60 mins by gamma counting analysis", "format": "ADME, organism-based", "conditions": "in vivo, 1 h", "method_in_brief": "as §1"}, "Rattus norvegicus [21]": {"system": "Rattus norvegicus", "test": "Biodistribution in Sprague-Dawley rat eyeballs at 20 to 120 uCi, iv after 60 mins by gamma counting analysis", "format": "ADME, organism-based, Eyeball of camera-type eye", "conditions": "in vivo, 1 h", "method_in_brief": "as §3"}, "Brain [22]": {"system": "Brain", "test": "Biodistribution in Sprague-Dawley rat brain at 20 to 120 uCi, iv after 5 mins by gamma counting analysis", "format": "ADME, organism-based", "conditions": "in vivo", "method_in_brief": "as §3"}, "Heart [23]": {"system": "Heart", "test": "Biodistribution in Sprague-Dawley rat heart at 20 to 120 uCi, iv after 120 mins by gamma counting analysis", "format": "ADME, organism-based", "conditions": "in vivo, 2 h", "method_in_brief": "as §3"}, "Rattus norvegicus [24]": {"system": "Rattus norvegicus", "test": "Biodistribution in Sprague-Dawley rat stomach at 20 to 120 uCi, iv after 60 mins by gamma counting analysis", "format": "ADME, organism-based", "conditions": "in vivo, 1 h", "method_in_brief": "as §1"}}}
{"molecule": "N=C(N)NCCc1ccc([18F])c(O)c1", "values": [{"measurement": "Drug uptake", "setting": "Rattus norvegicus [1]", "result": 0.116, "unit": "%IDKg/g"}, {"measurement": "Ki", "setting": "[2]", "result": 0.341, "unit": "mL/min/g"}, {"measurement": "Drug uptake", "setting": "Muscle tissue [3]", "result": 0.015, "unit": "% ID/g"}, {"measurement": "Drug uptake", "setting": "Bone", "result": 0.027, "unit": "% ID/g"}, {"measurement": "Drug uptake", "setting": "Spleen [4]", "result": 0.262, "unit": "%IDKg/g"}, {"measurement": "Drug uptake", "setting": "Blood [5]", "result": 0.016, "unit": "% ID/g"}, {"measurement": "Drug uptake", "setting": "Blood [6]", "result": 0.022, "unit": "%ID·kg/g"}, {"measurement": "Drug uptake", "setting": "Kidney", "result": 0.183, "unit": "%IDKg/g"}, {"measurement": "Retention_time", "setting": "Plasma [7]", "result": 11.4, "unit": "min"}, {"measurement": "Drug uptake", "setting": "Liver", "result": 0.233, "unit": "%IDKg/g"}, {"measurement": "Drug uptake", "setting": "Heart [8]", "result": 0.526, "unit": "%IDKg/g"}, {"measurement": "Drug uptake", "setting": "Pancreas [9]", "result": 0.172, "unit": "%IDKg/g"}, {"measurement": "Drug uptake", "setting": "Brain [10]", "result": 0.002, "unit": "%IDKg/g"}, {"measurement": "Drug uptake", "setting": "Adrenal [11]", "result": 0.181, "unit": "%IDKg/g"}, {"measurement": "Drug uptake", "setting": "Ovary", "result": 0.194, "unit": "%IDKg/g"}, {"measurement": "SUV", "setting": "[12]", "result": 1.2}, {"measurement": "Drug uptake", "setting": "Blood [13]", "result": 0.062, "unit": "%ID·kg/g"}, {"measurement": "Drug uptake", "setting": "Adrenal [14]", "result": 0.203, "unit": "%IDKg/g"}, {"measurement": "Retention_time", "setting": "Plasma [15]", "result": 8.2, "unit": "min"}, {"measurement": "Drug uptake", "setting": "[16]", "result": "Not Active"}, {"measurement": "Ratio", "setting": "Nucleic Acid", "result": 1.25}, {"measurement": "Drug uptake", "setting": "Lung", "result": 0.267, "unit": "%IDKg/g"}, {"measurement": "Drug uptake", "setting": "Muscle tissue [17]", "result": 0.025, "unit": "%ID·kg/g"}, {"measurement": "Drug uptake", "setting": "Rattus norvegicus [18]", "result": 0.026, "unit": "%IDKg/g"}, {"measurement": "Drug uptake", "setting": "Testes", "result": 0.018, "unit": "%IDKg/g"}, {"measurement": "Drug uptake", "setting": "Pancreas [19]", "result": 0.121, "unit": "%IDKg/g"}, {"measurement": "Drug uptake", "setting": "Spleen [20]", "result": 0.253, "unit": "%IDKg/g"}, {"measurement": "Drug uptake", "setting": "Rattus norvegicus [21]", "result": 0.041, "unit": "%IDKg/g"}, {"measurement": "Drug uptake", "setting": "Brain [22]", "result": 0.004, "unit": "%IDKg/g"}, {"measurement": "Drug uptake", "setting": "Heart [23]", "result": 0.347, "unit": "%IDKg/g"}, {"measurement": "Drug uptake", "setting": "Rattus norvegicus [24]", "result": 0.115, "unit": "%IDKg/g"}]}
